# Measurements gathered from unrelated publications.
# Lines come from different studies, so protocols differ.
SMILES,target or system,test,system,conditions,endpoint,result
CC[C@H]1OC(=O)[C@H](C)[C@@H](O[C@H]2C[C@@](C)(OC)[C@@H](O)[C@H](C)O2)[C@H](C)[C@@H](O[C@@H]2O[C@H](C)C[C@H](N(C)C)[C@H]2O)[C@](C)(O)C[C@@H](C)/C(=N\OCOCCOC)[C@H](C)[C@@H](O)[C@]1(C)O,Streptococcus pneumoniae,microbial growth,PRSP,clinical isolate,MIC90,16 µg/mL
CCCS(=O)(=O)Oc1cc(C=NNC(=O)CSc2nc3c(C)cccc3c(=O)n2-c2ccccc2)ccc1OC,Klebsiella pneumoniae,"microbial growth, well diffusion",,20 µg/mL,inhibition zone,2 mm
CC1(C)C[C@H]2[C@H]1CC[C@]1(C)CCC[C@@]2(NS(=O)(=O)c2ccc(OC(F)(F)F)cc2)C1,HT-29,"cell growth or viability, CCK-8",,10 µM,inhibition,< 50%
COc1cc(C=NNC(=O)CSc2nc3ccc(Cl)cc3c(=O)n2-c2ccccc2)ccc1OS(C)(=O)=O,Klebsiella pneumoniae,"microbial growth, well diffusion",,20 µg/mL,inhibition zone,2 mm
O=c1oc2ccccc2c(Nc2ccccc2)c1I,Klebsiella pneumoniae,"microbial growth, broth dilution",,,MIC90,9 µg/mL
CCCS(=O)(=O)Oc1ccc(C=NNC(=O)CSc2nc3c(C)cccc3c(=O)n2-c2ccccc2)cc1OC,Klebsiella pneumoniae,"microbial growth, well diffusion",,20 µg/mL,inhibition zone,2 mm
COc1cccc(C=Nn2c(-c3ccccc3)nc3ccc(Cl)cc3c2=O)c1,LLC-PK1,"cell growth or viability, MTT",,72 h,IC50,177 µM
CC(=O)NC[C@H]1CN(c2ccc(N3CCOCC3)c(F)c2)C(=O)O1,Streptococcus pneumoniae,microbial growth,PRSP,clinical isolate,MIC90,2 µg/mL
O=c1c2cc(Cl)ccc2nc(-c2ccccc2)n1N=Cc1cccc(O)c1,LLC-PK1,"cell growth or viability, MTT",,72 h,IC50,321 µM
CCCS(=O)(=O)Oc1ccc(C=NNC(=O)CSc2nc3ccc(Cl)cc3c(=O)n2-c2ccccc2)cc1OC,Klebsiella pneumoniae,"microbial growth, well diffusion",,20 µg/mL,inhibition zone,2 mm
CC1(C)C[C@H]2[C@H]1CC[C@]1(C)CCC[C@@]2(NS(=O)(=O)C(C)(C)C)C1,HT-29,"cell growth or viability, CCK-8",,10 µM,inhibition,< 50%
C=C[C@]1(C)C[C@@H](OC(=O)CS[C@@H]2C[C@H]3CC[C@@H](C2)N3C)[C@]2(C)[C@H](C)CC[C@]3(CCC(=O)[C@H]32)[C@@H](C)[C@@H]1O,Streptococcus pneumoniae,microbial growth,PRSP,clinical isolate,MIC90,0.0312 µg/mL
CC1(C)C[C@H]2[C@H]1CC[C@]1(C)CCC[C@@]2(n2cc(CN3CCOCC3)nn2)C1,HT-29,"cell growth or viability, CCK-8",,10 µM,inhibition,< 50%
CN[C@H](CC(C)C)C(=O)N[C@H]1C(=O)N[C@@H](CC(N)=O)C(=O)N[C@H]2C(=O)N[C@H]3C(=O)N[C@H](C(=O)N[C@H](C(=O)O)c4cc(O)cc(O)c4-c4cc3ccc4O)[C@H](O)c3ccc(c(Cl)c3)Oc3cc2cc(c3O[C@@H]2O[C@H](CO)[C@@H](O)[C@H](O)[C@H]2O[C@H]2C[C@](C)(N)[C@H](O)[C@H](C)O2)Oc2ccc(cc2Cl)[C@H]1O,Streptococcus pneumoniae,"microbial growth, agar dilution",ATCC49619,,MIC,0.5 µg/mL
COc1ccc(C=Nn2c(-c3ccccc3)nc3ccc(Cl)cc3c2=O)cc1O,LLC-PK1,"cell growth or viability, MTT",,72 h,IC50,279 µM
CCCS(=O)(=O)Oc1ccc(C=NNC(=O)CSc2nc3ccc(Cl)cc3c(=O)n2-c2ccccc2)cc1,Klebsiella pneumoniae,"microbial growth, well diffusion",,20 µg/mL,inhibition zone,3 mm
CC1(C)C[C@H]2[C@H]1CC[C@]1(C)CCC[C@@]2(n2cc(C(=O)NC3CCNCC3)nn2)C1,HT-29,"cell growth or viability, CCK-8",,10 µM,inhibition,68.1%
COc1ccc(C=NNC(=O)CSc2nc3ccc(Cl)cc3c(=O)n2-c2ccccc2)cc1OS(C)(=O)=O,Klebsiella pneumoniae,"microbial growth, well diffusion",,20 µg/mL,inhibition zone,3 mm
CC1(C)C[C@H]2[C@H]1CC[C@]1(C)CCC[C@@]2(NS(=O)(=O)c2cc(Cl)cc(Cl)c2O)C1,HT-29,"cell growth or viability, CCK-8",,10 µM,inhibition,< 50%
Cc1nc(Nc2ncc(C(=O)Nc3c(C)cccc3Cl)s2)cc(N2CC[C@H](O)C2)n1,U2932,"cell growth or viability, ATP luminescence",,"10 µM, 72 h",inhibition,58%
CC1(C)C[C@H]2[C@H]1CC[C@]1(C)CCC[C@@]2(n2cc(-c3ccc(F)cc3)nn2)C1,HT-29,"cell growth or viability, CCK-8",,10 µM,inhibition,< 50%
CCCS(=O)(=O)Oc1ccc(C=NNC(=O)CSc2nc3c(C)cccc3c(=O)n2-c2ccccc2)cc1,Klebsiella pneumoniae,"microbial growth, well diffusion",,20 µg/mL,inhibition zone,3 mm
CC1(C)S[C@@H]2[C@H](NC(=O)[C@H](N)c3ccccc3)C(=O)N2[C@H]1C(=O)O,Streptococcus pneumoniae,microbial growth,,clinical isolate,MIC90,4 µg/mL
CC1(C)C[C@H]2[C@H]1CC[C@]1(C)CCC[C@@]2(n2cc(C(=O)N3CCNCC3)nn2)C1,HT-29,"cell growth or viability, CCK-8",,10 µM,inhibition,91.6%
CC(C)(O/N=C(\C(=O)N[C@@H]1C(=O)N2C(C(=O)[O-])=C(C[n+]3ccccc3)CS[C@H]12)c1csc(N)n1)C(=O)O,Klebsiella pneumoniae,"microbial growth, broth dilution",ATCC43816,,MIC,< 0.5 µg/mL
CCS(=O)(=O)Oc1cc(C=NNC(=O)CSc2nc3ccc(Cl)cc3c(=O)n2-c2ccccc2)ccc1OC,Klebsiella pneumoniae,"microbial growth, well diffusion",,20 µg/mL,inhibition zone,2 mm
CC1(C)C[C@H]2[C@H]1CC[C@]1(C)CCC[C@@]2(NS(C)(=O)=O)C1,HT-29,"cell growth or viability, CCK-8",,10 µM,inhibition,< 50%
